Screening data deposited in PubChem BioAssay by The Scripps Research Institute Molecular Screening Center.
M4 PAM = human M4 muscarinic receptor positive allosteric modulators, primary screen, CHO-K1 cells, Fluo-8 calcium fluorescence. Muscarinic acetylcholine receptor M4 (Homo sapiens), P08173. CHO-K1 hM4/Gqi5, ACh EC20; 0% = ACh EC20, 100% = maximal ACh. activation, % at 3 µM. 360,000 tested, 0.4% active. AID 624126, 2012;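 active = activation above its plate's cutoff, the mean activation of sample wells plus 3 SD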
Target sequence (P08173 whole entry, looked up): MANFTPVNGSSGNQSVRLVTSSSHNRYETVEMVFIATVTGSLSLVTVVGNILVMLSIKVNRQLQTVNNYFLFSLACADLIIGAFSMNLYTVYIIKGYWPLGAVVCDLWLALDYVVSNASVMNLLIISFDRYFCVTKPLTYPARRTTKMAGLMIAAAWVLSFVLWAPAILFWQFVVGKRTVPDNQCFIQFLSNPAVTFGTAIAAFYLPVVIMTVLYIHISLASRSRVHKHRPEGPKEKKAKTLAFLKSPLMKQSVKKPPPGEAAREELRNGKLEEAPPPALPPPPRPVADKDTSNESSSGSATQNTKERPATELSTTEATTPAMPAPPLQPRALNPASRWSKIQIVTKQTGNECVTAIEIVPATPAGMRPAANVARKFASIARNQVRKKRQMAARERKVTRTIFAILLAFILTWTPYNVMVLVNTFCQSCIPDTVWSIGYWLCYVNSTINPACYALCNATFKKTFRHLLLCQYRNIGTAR
CHRM4 antagonist = human M4 muscarinic receptor antagonists, primary screen, CHO cells, Fluo-8 calcium fluorescence. CHO-hM4 cells, ACh EC80. inhibition, % at 3 µM. 360,000 tested, 0.73% active. AID 624125, 2012;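 active = inhibition above its plate's cutoff, the mean inhibition of sample wells plus 3 SD, cut at about 27% in these data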
TAAR1 antag = human TAAR1 antagonists, primary screen, Fluo-8 calcium fluorescence, CHO RD-HGA16 cells; Trace amine-associated receptor 1 (Homo sapiens), Q96RJ0; antagonist; inhibition, % at 3 µM; 360,000 tested, 1.5% active; AID 624466, 2012;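 active = inhibition above a per-plate cutoff, the mean inhibition of test compounds on that plate plus 3 SD, cut at about 49% in these data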
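Test system: hTAAR1-expressing CHO RD-HGA16 cells, Gα16-coupled; Probe or stimulus: EC80 β-phenethylamine stimulus; Compound dosing: single nominal final test compound concentration of 3 µM; Timing: 140 s kinetic read after compound, 140 s after agonist; Signal: Fluo-8 calcium-sensitive fluorescence; Measure: % inhibition of agonist calcium response; Controls: DMSO and EC80 PEA controls.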
TAAR1 ag = human TAAR1 agonists, primary screen, Fluo-8 calcium fluorescence, CHO RD-HGA16 cells; vehicle wells 0%, saturating PEA agonist 100%; activation, % at 3 µM; Trace amine-associated receptor 1 (Homo sapiens), Q96RJ0; 360,000 tested, 0.99% active;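 active = activation above the mean activation of all test compounds in the run plus 3 SD, cut at about 38% in these data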
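System: CHO-derived RD-HGA16 cells with stable Gα16 and human TAAR1 / Times: 17-24 h plating, Fluo-8 75 min 37 °C, 30 min RT / Technique: calcium-sensitive Fluo-8 signal, excitation 470-495, emission 515-575 nm / Measure: % activation relative to PEA EC100 response / Benchmarks: DMSO and PEA EC100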
CHRM4 agonist = human M4 muscarinic receptor agonists, primary screen, CHO-K1 cells, Fluo-8 calcium fluorescence; CHO-K1 hM4/Gqi5; vehicle 0%, full acetylcholine response 100%; activation, % at 3 µM; 360,000 tested, 0.14% active; AID 624127, 2012;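 active = activation above the run mean over all test wells plus 3 SD, cut at about 32% in these data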;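 also: peak over basal fluorescence ratio per well then scaled between controls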
Hits are given with their value; . = inactive; / = not tested or not shown. This is a sample that favours compounds with a hit; in the whole collection about 3% have one here.

SMILES | M4 PAM | CHRM4 antagonist | TAAR1 antag | TAAR1 ag | CHRM4 agonist
COc1cccc(C(C(=O)NC2CCCC2)N(C(=O)c2ccco2)c2ccc(NC(C)=O)cc2)c1OC (stereo unspecified) | 20.9 | . | . | . | .
O=C(O)c1ccccc1-c1c2cc(I)c(=O)c(I)c-2oc2c(I)c(O)c(I)cc12 | . | 57 | 83 | 136 | 254
CCOC(=O)N1CCN(C(=O)c2ccc(NC(=O)c3ccc(C)cc3)cc2)CC1 | 30.9 | . | . | . | .
O=C(Nc1ccc(O)cc1)c1ccccc1OCc1ccccc1 | . | . | . | . | .
CC1CC(C)CN(C(=O)CSc2nc(Cc3cccs3)nc3ccccc23)C1 (stereo unspecified) | . | . | 50 | . | .
COC(=O)C[C@H]1CC[C@H](NC(=O)Nc2ccccc2OC)[C@@H](CO)O1 | . | . | . | . | .
C=CC[C@H](CC(=O)N(CCO)Cc1ccccc1)C(=O)N[C@H](COC(=O)[C@@H](CC=C)Cc1ccc(F)cc1)Cc1c[nH]c2ccccc12 | . | . | 58.6 | . | .
Cc1cc(-c2ccccc2)n(-c2ccc(C(=O)N3CCN(c4ncccn4)CC3)cc2)n1 | . | 31.7 | . | . | .
Cc1cccc(C)c1NC(=O)C1(C)CSCC(=O)N1CCc1ccccc1 (stereo unspecified) | . | . | . | . | .
NNC(=O)c1oc2nc(-c3cccs3)cc(-c3ccco3)c2c1N | 26.1 | . | . | . | .
O=C1NC[C@@H](c2ccccc2)OC(=O)[C@@H](Cc2ccc(F)cc2)C/C=C\C[C@@H]1CC(=O)N(CCO)Cc1ccccc1 | . | . | 69 | 38 | .
CCOc1cc(/C=C(\C#N)c2nc3ccccc3[nH]2)ccc1OC(C)C(=O)O (stereo unspecified) | . | . | . | . | .
CCOc1ccc(N(C)S(=O)(=O)c2cc(-c3cc(C)no3)ccc2OC)cc1 | . | . | . | . | .
CCn1c(SCC(=O)NNC(=O)c2ccc(C)cc2)nnc1C(C)C | 15.2 | . | . | . | .
Cc1cc(NC(=O)CCC(=O)N(Cc2ccco2)C(C(=O)NC2CCCC2)c2ccccc2F)no1 (stereo unspecified) | . | . | . | . | .
COc1cccc(S(=O)(=O)N(C)C[C@H]2OCc3cnnn3CCCC(=O)N([C@H](C)CO)C[C@@H]2C)c1 | . | . | . | . | .
O=c1[nH]c(=O)n(Cc2ccc(Oc3ccccc3)cc2)cc1Br | . | . | . | . | .
CC(C)c1ccc(N2C(=O)CSC23C(=O)N2CCCc4cccc3c42)cc1 (stereo unspecified) | . | 89.6 | . | . | .
CN(NC(=O)C(=O)NCc1ccco1)C(=O)NC1CCCCC1 | / | / | . | . | /
Fc1ccc(-[n+]2nc(Nc3ccccc3)sc2-c2c3ccccc3cc3ccccc23)cc1 | . | . | . | 46 | .
C[C@@H]1CN(C(=O)OC(C)(C)C)CCN1c1ccc(N2CC[C@@H](O)C2)c(C#N)c1 | / | / | . | . | /
O=C(Nc1cccc(S(=O)(=O)NC2=NCCCCC2)c1)c1cc(-c2ccncc2)nc2ccccc12 | . | . | . | . | .
O=C(C1CCCO1)N1CCC(O)(c2ccccc2)CC1 (stereo unspecified) | 19.9 | . | . | . | .
COc1ccc(-c2nc3ccccc3n(CC(C)C)c2=O)cc1 | . | . | . | . | .
CCOC(=O)C1=C(CC)Nc2ccccc2N=C1NC(=O)CCNC(C)=O | . | . | . | . | .
SMILES | M4 PAM | CHRM4 antagonist | TAAR1 antag | TAAR1 ag | CHRM4 agonist
Cc1onc(-c2c(Cl)cccc2Cl)c1CO/N=C(\C#N)c1c(Cl)cccc1Cl | . | . | 49 | . | .
CC(=O)N(CC(=O)N(CC(=O)O)c1ccc(Cl)cc1)c1ccc(Cl)cc1 | . | . | . | . | .
CC(C)Cc1ccc(C(C)C(=O)OCC(=O)c2c[nH]c3ccccc23)cc1 (stereo unspecified) | . | . | . | 55 | .
COC(=O)c1sc(-c2ccc(C(C)(C)C)cc2)cc1NC(=O)CCC(=O)O | . | . | 51 | . | .
COc1ccccc1NC(=O)OC[C@@H]1CSCCS(=O)(=O)N1 | / | / | . | . | /
COc1ccc(CNC(=O)[C@]2(C)CCC[C@@]3(C)C4CC[C@@]5(C)C[C@]4(CCC32)CC5=O)cc1 (stereo partly specified) | . | . | 48.7 | . | .
